Data published in paper PMC9827987 (Chemmedchem, 2022).
Read-outs that look alike come from different tables or passages of the source.

How the values were obtained:
[1] = tested on: P. falciparum V1/S (QM PfDHFR); assay: In vitro antimalarial activity, 3H-hypoxanthine incorporation, V1S; type: cell-based; conditions: Plasmodium falciparum, read-out: IC50 PfV1S
In short: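 P. falciparum V1/S (quadruple-mutant PfDHFR, chloroquine-resistant) grown in human erythrocytes at 37 °C under 3% CO2. Medium was RPMI 1640 with 25 mM HEPES, 0.2% NaHCO3, 40 µg/mL gentamicin and 8% human serum. Activity was measured by ³H-hypoxanthine incorporation.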

PfDHFR-QM = PfDHFR-QM (Plasmodium falciparum, UniProt P13922, I164L/N51I); assay: DHFR enzyme inhibition assay, quadruple mutant; type: biochemical
[2] = tested on: P. falciparum TM4/8.2 (wild type PfDHFR); assay: In vitro antimalarial activity, 3H-hypoxanthine incorporation, TM4/8.2; type: cell-based; conditions: Plasmodium falciparum
KB cells = assay: Cytotoxicity, sulforhodamine B staining, KB; type: cell-based; conditions: Homo sapiens, read-out: IC50 KB
HsDHFR = target: T1, HsDHFR (Homo sapiens, UniProt P00374); assay: biochemical
T1 sequence (P00374 1-187): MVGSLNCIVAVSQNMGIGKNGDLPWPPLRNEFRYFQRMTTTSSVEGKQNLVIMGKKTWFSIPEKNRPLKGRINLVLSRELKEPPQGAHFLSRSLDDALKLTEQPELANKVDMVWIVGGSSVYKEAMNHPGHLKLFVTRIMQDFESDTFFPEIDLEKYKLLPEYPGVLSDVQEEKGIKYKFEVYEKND

PfDHFR-WT = PfDHFR-WT (Plasmodium falciparum, UniProt P13922, N108S/R59C); assay: DHFR enzyme inhibition assay, wild type; type: biochemical
[3] = read-out: IC50 PfTM4/8.2, WT P. falciparum, drug sensitive strain

SMILES	IC50 [1]	Ki (PfDHFR-QM)	IC50 [2, 3]	IC50 (KB cells)	Ki (HsDHFR)	Ki (PfDHFR-WT)	IC50 ([2]; read-out: IC50 PfTM4/8.2)
Nc1nc(N)c(CNCCc2ccc(Cl)c(Cl)c2)c(C2CC2)n1 [7 n, 6‐Cyclopropyl‐5‐{[(3,4‐dichlorophenethyl)amino]methyl}pyrimidine‐2,4‐diamine]	4.4 ± 0.1 µM	0.013 ± 4e-05 µM	3.3 ± 0.1 µM	23 ± 0.5 µM	0.202 ± 0.006 µM	0.0013 ± 6e-05 µM	–
COc1ccccc1CCNCc1c(N)nc(N)nc1C1CCCCC1 [7 o, 6‐Cyclohexyl‐5‐{[(2‐methoxyphenethyl)amino]methyl}pyrimidine‐2,4‐diamine]	9.4 ± 1.9 µM	0.126 ± 0.009 µM	–	22 ± 0.3 µM	> 500 µM	0.128 ± 0.009 µM	3.7 ± 0.3 µM
COc1cccc(CCNCc2c(N)nc(N)nc2C2CCCCC2)c1 [7 p, 6‐Cyclohexyl‐5‐{[(3‐methoxyphenethyl)amino]methyl}pyrimidine‐2,4‐diamine]	4.1 ± 0.3 µM	0.056 ± 0.002 µM	–	23 ± 0.3 µM	> 500 µM	0.031 ± 0.005 µM	3.5 ± 0.2 µM
COc1ccc(CCNCc2c(N)nc(N)nc2C2CCCCC2)cc1 [7 q, 6‐Cyclohexyl‐5‐{[(4‐methoxyphenethyl)amino]methyl}pyrimidine‐2,4‐diamine]	3.7 ± 0.2 µM	0.055 ± 0.002 µM	–	23 ± 0.2 µM	> 500 µM	0.032 ± 0.001 µM	1.8 ± 0.1 µM
Nc1nc(N)c(CNCCc2ccccc2F)c(C2CCCCC2)n1 [7 r, 6‐Cyclohexyl‐5‐{[(2‐fluorophenethyl)amino]methyl}pyrimidine‐2,4‐diamine]	16 ± 2 µM	0.083 ± 0.001 µM	–	48 ± 14 µM	> 500 µM	0.061 ± 0.0015 µM	4.1 ± 0.7 µM
Nc1nc(N)c(CNCCc2cccc(F)c2)c(C2CCCCC2)n1 [7 s, 6‐Cyclohexyl‐5‐{[(3‐fluorophenethyl)amino]methyl}pyrimidine‐2,4‐diamine]	11 ± 2 µM	0.074 ± 0.002 µM	–	62 ± 3 µM	> 500 µM	0.076 ± 0.005 µM	3 ± 0.4 µM
Nc1nc(N)c(CNCCc2ccc(F)cc2)c(C2CCCCC2)n1 [7 t, 6‐Cyclohexyl‐5‐{[(4‐fluorophenethyl)amino]methyl}pyrimidine‐2,4‐diamine]	7 ± 2 µM	0.136 ± 0.007 µM	–	56 ± 5 µM	> 250 µM	0.08 ± 0.009 µM	2.2 ± 0.1 µM
Nc1nc(N)c(CNCCc2ccccc2Cl)c(C2CCCCC2)n1 [7 u, 6‐Cyclohexyl‐5‐{[(2‐chlorophenethyl)amino]methyl}pyrimidine‐2,4‐diamine]	16 ± 1 µM	0.038 ± 0.001 µM	–	22 ± 0.05 µM	> 250 µM	0.022 ± 0.002 µM	3.3 ± 0.3 µM
Nc1nc(N)c(CNCCc2cccc(Cl)c2)c(C2CCCCC2)n1 [7 v, 6‐Cyclohexyl‐5‐{[(3‐chlorophenethyl)amino]methyl}pyrimidine‐2,4‐diamine]	4 ± 0.2 µM	0.036 ± 0.004 µM	–	23 ± 0.2 µM	> 250 µM	0.025 ± 0.001 µM	3.1 ± 0.4 µM
Nc1nc(N)c(CNCCc2ccc(Cl)cc2)c(C2CCCCC2)n1 [7 w, 6‐Cyclohexyl‐5‐{[(4‐chlorophenethyl)amino]methyl}pyrimidine‐2,4‐diamine]	4.5 ± 0.3 µM	0.06 ± 0.001 µM	–	23 ± 0.2 µM	> 500 µM	–	3.1 ± 0.2 µM
Nc1nc(N)c(CNCCc2ccc(Cl)cc2Cl)c(C2CCCCC2)n1 [7 x, 6‐Cyclohexyl‐5‐{[(2,4‐dichlorophenethyl)amino]methyl}pyrimidine‐2,4‐diamine]	4.9 ± 0.3 µM	0.123 ± 0.008 µM	–	62 ± 3 µM	> 250 µM	0.007 ± 0.0003 µM	2.5 ± 0.4 µM
Nc1nc(N)c(CNCCc2ccc(Cl)c(Cl)c2)c(C2CCCCC2)n1 [7 y, 6‐Cyclohexyl‐5‐{[(3,4‐dichlorophenethyl)amino]methyl}pyrimidine‐2,4‐diamine]	4 ± 0.3 µM	0.028 ± 0.003 µM	–	22 ± 0.1 µM	> 250 µM	0.009 ± 0.0007 µM	3.5 ± 0.3 µM
CC1(C)N=C(N)N=C(N)N1c1ccc(Cl)cc1 [CYC, cycloguanil, reference compound]	92 ± 6 µM	0.42 ± 0.13 µM	–	> 100 µM	–	–	0.03 ± 0.005 µM
CCc1nc(N)nc(N)c1-c1ccc(Cl)cc1 [PYR, pyrimethamine, reference compound]	> 100 µM	–	0.053 µM	60 ± 26 µM	–	–	0.05 ± 0.007 µM
